Here are results for 3 compounds from ChEMBL document CHEMBL1641579, “Synthesis and biological evaluation of 7-substituted-1-(3-bromophenylamino)isoquinoline-4-carbonitriles as inhibitors of myosin light chain kinase and epidermal growth factor receptor” (Bioorg Med Chem, 2011).

For orientation: IC50 means the point on the concentration scale where inhibition reaches its midpoint.

Structures are written as SMILES.

Assay [1] concerns the target T1, Inhibitor of nuclear factor kappa-B kinase subunit epsilon (Homo sapiens) (UniProt Q14164).
T1 sequence (whole entry): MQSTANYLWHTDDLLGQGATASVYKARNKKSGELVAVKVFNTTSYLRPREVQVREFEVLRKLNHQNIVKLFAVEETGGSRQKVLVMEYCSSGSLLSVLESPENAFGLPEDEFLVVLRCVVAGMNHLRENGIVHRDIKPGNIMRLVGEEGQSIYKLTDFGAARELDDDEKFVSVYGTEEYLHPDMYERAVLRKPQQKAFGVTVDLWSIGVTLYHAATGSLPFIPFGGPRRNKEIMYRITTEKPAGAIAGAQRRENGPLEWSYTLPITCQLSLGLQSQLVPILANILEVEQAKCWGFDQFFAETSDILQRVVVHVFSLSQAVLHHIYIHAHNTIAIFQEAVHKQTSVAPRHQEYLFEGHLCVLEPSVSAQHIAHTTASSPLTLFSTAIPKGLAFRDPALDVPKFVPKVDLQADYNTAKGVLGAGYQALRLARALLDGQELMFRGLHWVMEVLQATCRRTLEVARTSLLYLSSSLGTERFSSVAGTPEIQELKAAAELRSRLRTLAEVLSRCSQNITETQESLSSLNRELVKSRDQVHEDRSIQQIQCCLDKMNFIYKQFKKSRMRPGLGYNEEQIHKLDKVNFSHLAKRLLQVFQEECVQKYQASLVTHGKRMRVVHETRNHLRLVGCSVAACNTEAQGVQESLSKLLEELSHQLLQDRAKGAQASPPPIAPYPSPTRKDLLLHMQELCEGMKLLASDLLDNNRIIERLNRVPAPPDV
Briefly: Inhibition of IKKepsilon assessed as residual activity at 10 uM. In outline:
(§1)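 Kinase panel screen run as a radioactive activity assay at single compound concentration. Score reported as percent activity remaining relative to DMSO controls (100%).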

The target in assay [2] is T2, Myosin light chain kinase, smooth muscle (Homo sapiens, UniProt Q15746). Briefly: Inhibition of MLCK by HTRF assay. For orientation: TR-FRET usually uses a lanthanide donor and a delayed reading to cut background.
T2 sequence (Q15746 whole entry): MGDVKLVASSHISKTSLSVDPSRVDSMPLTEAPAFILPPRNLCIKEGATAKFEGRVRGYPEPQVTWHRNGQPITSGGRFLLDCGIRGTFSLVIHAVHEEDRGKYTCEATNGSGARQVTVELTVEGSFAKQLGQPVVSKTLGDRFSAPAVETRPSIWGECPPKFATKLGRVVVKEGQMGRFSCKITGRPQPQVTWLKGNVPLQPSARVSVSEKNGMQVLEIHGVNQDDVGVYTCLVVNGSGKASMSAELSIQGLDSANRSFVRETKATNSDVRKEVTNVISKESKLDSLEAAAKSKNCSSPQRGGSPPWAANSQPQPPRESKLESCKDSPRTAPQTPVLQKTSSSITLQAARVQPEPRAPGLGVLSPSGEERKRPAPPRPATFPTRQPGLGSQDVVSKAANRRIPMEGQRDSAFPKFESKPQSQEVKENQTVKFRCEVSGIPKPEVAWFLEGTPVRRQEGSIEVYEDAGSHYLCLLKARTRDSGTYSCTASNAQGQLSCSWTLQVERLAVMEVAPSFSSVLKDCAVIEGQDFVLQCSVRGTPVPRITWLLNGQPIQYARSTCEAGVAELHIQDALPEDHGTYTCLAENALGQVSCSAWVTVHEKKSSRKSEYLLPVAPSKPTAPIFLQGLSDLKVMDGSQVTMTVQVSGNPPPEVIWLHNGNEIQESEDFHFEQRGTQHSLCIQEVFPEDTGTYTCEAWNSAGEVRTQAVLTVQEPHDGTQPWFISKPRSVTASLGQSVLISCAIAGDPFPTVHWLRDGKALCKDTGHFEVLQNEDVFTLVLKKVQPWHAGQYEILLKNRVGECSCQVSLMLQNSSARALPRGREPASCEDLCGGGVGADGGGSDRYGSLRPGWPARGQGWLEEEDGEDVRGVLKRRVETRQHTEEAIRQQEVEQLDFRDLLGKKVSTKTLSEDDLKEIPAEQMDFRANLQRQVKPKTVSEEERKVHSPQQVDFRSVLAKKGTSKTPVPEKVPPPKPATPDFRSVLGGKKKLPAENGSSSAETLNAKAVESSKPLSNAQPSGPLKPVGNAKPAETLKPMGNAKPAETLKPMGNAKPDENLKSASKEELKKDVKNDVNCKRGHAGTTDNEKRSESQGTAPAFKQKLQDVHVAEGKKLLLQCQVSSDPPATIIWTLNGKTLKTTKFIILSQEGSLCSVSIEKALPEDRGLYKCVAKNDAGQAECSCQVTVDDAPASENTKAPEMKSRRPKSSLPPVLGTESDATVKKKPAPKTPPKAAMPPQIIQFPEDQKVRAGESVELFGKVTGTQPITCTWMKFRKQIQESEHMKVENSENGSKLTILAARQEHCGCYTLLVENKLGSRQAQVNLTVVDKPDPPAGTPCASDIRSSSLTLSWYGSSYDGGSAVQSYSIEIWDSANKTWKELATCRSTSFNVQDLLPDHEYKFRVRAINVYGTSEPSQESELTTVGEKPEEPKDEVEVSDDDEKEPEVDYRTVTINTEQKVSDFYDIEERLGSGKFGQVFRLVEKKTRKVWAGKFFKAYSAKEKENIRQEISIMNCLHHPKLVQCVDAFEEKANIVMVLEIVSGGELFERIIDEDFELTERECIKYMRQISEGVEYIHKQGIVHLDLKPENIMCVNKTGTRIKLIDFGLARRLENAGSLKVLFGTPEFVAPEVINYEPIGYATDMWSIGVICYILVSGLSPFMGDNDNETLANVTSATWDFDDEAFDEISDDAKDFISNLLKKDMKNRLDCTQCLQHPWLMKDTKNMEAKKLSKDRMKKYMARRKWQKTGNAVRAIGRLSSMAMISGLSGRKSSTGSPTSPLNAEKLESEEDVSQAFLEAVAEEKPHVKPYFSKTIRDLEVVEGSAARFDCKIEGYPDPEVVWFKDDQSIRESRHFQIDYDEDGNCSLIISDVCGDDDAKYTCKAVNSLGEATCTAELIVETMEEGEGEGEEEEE
The target of assay [3] is Protein kinase C alpha type (Homo sapiens) (UniProt P17252). The assay is described as follows: Inhibition of PKCalpha assessed as residual activity at 10 uM. In outline: (§2)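 Panel screen by radioactive kinase assay at a single inhibitor concentration. Score is the percent activity remaining relative to DMSO controls (100%).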
Assay [4] addresses T3, Aurora kinase A (Homo sapiens) (UniProt O14965).
T3 sequence (whole entry): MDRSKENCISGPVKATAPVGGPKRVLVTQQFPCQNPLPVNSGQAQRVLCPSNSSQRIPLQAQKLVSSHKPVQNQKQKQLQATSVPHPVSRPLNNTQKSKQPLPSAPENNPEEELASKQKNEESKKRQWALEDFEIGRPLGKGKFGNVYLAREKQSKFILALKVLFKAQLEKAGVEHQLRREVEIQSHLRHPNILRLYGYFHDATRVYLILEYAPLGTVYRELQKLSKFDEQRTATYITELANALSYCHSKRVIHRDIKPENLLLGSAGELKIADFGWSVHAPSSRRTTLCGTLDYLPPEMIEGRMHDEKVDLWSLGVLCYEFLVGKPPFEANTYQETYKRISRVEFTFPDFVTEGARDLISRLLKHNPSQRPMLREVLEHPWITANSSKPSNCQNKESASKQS
The assay is described as follows: Inhibition of aurora A assessed as residual activity at 10 uM. A digest of the protocol:
as §2

Assay [5] has as its target T4, Dual specificity protein kinase TTK (Homo sapiens) (UniProt P33981).
T4 sequence (whole entry): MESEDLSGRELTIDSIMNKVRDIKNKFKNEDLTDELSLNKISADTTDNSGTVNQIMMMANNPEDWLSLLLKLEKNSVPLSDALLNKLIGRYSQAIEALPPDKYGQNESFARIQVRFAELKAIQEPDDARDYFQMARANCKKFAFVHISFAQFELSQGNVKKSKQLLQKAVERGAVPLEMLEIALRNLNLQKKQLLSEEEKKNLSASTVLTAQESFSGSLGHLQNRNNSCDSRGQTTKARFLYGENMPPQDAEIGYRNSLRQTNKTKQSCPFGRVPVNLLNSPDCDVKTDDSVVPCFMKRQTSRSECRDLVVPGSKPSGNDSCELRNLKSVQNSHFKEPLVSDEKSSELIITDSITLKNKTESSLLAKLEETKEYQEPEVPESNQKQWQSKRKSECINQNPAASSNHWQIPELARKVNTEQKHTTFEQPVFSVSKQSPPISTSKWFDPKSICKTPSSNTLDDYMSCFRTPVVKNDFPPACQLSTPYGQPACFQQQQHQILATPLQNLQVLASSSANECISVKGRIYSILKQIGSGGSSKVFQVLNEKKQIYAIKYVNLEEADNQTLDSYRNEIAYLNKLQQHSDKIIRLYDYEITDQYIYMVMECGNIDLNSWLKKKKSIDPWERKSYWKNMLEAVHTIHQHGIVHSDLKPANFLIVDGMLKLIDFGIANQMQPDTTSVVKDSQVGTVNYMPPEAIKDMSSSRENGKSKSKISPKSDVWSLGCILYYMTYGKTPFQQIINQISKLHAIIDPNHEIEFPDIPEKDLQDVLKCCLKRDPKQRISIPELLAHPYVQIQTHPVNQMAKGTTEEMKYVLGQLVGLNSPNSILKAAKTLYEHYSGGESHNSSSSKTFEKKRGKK
The assay is described as follows: Inhibition of TTK assessed as residual activity at 10 uM. In outline:
as §2

Assay [6] addresses Mitogen-activated protein kinase 9 (Homo sapiens) (UniProt P45984). The assay is described as follows: Inhibition of JNK2 assessed as residual activity at 10 uM. In outline: as §1
For assay [7], the target named is Fibroblast growth factor receptor 1 (Homo sapiens) (UniProt P11362). The assay is described as follows: Inhibition of FGFR1 assessed as residual activity at 10 uM. In outline:
as §1

Assay [8] has as its target T2, Myosin light chain kinase, smooth muscle. The assay is described as follows: Inhibition of smMLCK assessed as residual activity at 10 uM. A digest of the protocol: as §2
The target of assay [9] is RAC-alpha serine/threonine-protein kinase (Homo sapiens) (UniProt P31749). Briefly: Inhibition of PKBalpha assessed as residual activity at 10 uM. A digest of the protocol: as §2
Chain of RAC-alpha serine/threonine-protein kinase (Homo sapiens) (P31749 whole entry): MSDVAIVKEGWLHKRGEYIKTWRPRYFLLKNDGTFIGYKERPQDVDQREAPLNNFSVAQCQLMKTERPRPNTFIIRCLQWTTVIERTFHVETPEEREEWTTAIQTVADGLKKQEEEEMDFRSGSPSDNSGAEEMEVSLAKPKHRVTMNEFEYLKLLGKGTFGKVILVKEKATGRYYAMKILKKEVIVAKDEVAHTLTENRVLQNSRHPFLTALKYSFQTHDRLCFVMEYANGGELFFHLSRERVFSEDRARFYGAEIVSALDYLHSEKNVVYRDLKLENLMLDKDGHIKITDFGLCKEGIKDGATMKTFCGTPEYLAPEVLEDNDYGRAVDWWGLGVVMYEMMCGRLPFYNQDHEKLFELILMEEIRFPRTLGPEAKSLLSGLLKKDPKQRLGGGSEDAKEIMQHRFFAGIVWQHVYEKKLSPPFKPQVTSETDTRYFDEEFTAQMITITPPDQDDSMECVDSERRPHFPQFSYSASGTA

Chain of Mitogen-activated protein kinase 9 (Homo sapiens) (P45984 whole entry, looked up): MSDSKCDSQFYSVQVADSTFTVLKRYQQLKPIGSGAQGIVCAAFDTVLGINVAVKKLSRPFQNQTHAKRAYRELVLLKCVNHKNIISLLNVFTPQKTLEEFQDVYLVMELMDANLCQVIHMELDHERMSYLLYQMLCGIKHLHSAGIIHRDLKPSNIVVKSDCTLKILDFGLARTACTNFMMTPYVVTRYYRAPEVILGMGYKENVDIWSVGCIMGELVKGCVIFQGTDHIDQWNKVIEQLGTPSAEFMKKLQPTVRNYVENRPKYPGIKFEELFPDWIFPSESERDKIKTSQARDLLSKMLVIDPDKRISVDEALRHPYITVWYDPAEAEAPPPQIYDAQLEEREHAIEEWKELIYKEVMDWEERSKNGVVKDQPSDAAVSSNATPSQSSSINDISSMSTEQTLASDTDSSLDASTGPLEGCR
Chain of Fibroblast growth factor receptor 1 (Homo sapiens) (P11362 22-822 limits assumed): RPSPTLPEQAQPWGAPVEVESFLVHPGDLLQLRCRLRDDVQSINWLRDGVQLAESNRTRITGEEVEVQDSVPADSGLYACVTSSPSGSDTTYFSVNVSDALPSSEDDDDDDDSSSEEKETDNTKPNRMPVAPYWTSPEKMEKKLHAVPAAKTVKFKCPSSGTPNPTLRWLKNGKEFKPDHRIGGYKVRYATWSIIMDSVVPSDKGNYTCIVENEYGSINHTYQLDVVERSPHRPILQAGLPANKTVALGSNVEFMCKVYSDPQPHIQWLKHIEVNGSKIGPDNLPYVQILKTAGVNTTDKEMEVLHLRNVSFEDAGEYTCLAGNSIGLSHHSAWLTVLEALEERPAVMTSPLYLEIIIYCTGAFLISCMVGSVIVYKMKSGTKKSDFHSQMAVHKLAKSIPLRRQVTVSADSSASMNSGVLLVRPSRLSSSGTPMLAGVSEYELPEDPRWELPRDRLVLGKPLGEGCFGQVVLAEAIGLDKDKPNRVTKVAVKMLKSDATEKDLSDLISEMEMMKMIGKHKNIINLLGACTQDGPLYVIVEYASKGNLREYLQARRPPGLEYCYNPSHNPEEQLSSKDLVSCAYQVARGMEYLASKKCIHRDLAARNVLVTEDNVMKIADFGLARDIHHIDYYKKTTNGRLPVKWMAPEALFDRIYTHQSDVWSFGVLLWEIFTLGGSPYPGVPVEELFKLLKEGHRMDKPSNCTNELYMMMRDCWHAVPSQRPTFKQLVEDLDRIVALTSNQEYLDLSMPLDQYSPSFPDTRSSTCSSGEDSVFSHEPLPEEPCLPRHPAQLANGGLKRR

`CN(C)C/C=C/C(=O)Nc1ccc2c(C#N)cnc(Nc3cccc(Br)c3)c2c1`: the Activity stood at 80% in assay [1]; 69% in assay [3]; 79% in assay [4]; 74% in assay [5]; 89% in assay [6]; 51% in [7]. Also, the Activity was 33% in assay [8] and 93% in assay [9]. In addition, half-maximal inhibition in assay [2] (IC50) required 23.6 µM.

`CN1CCN(CCC(=O)Nc2ccc3c(C#N)cnc(Nc4cccc(Br)c4)c3c2)CC1`: the Activity is 91% in assay [1]; 71% in [3]; 80% in assay [4]; 81% in assay [5]; 100% in assay [6]; 100% in [7]. Also, the Activity was 9% in assay [8] and 100% in [9]. This compound gave a half-inhibitory concentration (IC50) in [2] of 8.7 µM.

With `CN(C)CCCC(=O)Nc1ccc2c(C#N)cnc(Nc3cccc(Br)c3)c2c1`, the Activity in assay [1] worked out at 100%; in assay [3], 70%; in assay [4], 94%; in assay [5] it was 96%; in assay [6], 98%; in assay [7], 99%. For the same compound, the Activity in assay [8] was 11%; in assay [9], 100%. In addition, the IC50 in [2] was determined as 25.1 µM.
